Assay results reported in ChEMBL document CHEMBL1155278, “3,4-Diaryl-isoxazoles and -imidazoles as potent dual inhibitors of p38alpha mitogen activated protein kinase and casein kinase 1delta” (J Med Chem, 2009).

How the values were obtained:
[1] = biological target: T1, Inhibitor of nuclear factor kappa-B kinase subunit beta (Homo sapiens) (UniProt O14920); assay: Inhibition of IKK-beta assessed as residual activity at 0.1 uM by Cherenkov counting relative to control in presence of 5 uM ATP
T1 sequence (whole entry): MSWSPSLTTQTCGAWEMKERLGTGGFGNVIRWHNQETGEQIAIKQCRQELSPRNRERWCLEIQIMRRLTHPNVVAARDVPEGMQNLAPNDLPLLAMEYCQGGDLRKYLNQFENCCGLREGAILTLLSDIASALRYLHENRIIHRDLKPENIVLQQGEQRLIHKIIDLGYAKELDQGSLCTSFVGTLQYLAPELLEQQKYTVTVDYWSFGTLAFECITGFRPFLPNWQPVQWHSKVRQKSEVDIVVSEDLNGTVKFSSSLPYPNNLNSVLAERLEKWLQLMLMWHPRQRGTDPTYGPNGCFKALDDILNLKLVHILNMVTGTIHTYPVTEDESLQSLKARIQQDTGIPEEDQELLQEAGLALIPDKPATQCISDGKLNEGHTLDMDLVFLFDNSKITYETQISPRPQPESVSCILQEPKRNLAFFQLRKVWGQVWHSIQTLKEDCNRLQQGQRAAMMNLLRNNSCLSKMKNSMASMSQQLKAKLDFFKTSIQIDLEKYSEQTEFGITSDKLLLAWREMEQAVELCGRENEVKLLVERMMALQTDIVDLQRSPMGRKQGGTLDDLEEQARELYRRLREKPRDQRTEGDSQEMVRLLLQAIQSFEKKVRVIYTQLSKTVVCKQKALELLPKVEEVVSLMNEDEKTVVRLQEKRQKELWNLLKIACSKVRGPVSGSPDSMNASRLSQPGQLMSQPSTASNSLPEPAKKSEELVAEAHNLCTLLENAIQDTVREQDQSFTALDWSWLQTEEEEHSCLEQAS
Procedure, shortened: (§1)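 Single-concentration screen at 0.1 µM across a panel of 76 protein kinases. Each kinase was run at an ATP concentration approximating its ATP Km. Results are % mean residual activity versus control assays without compound (n = 3 ± SD).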

[2] = biological target: T2, Inhibitor of nuclear factor kappa-B kinase subunit epsilon (Homo sapiens) (UniProt Q14164); assay: Inhibition of IKKepsilon assessed as residual activity at 0.1 uM by Cherenkov counting relative to control in presence of 50 uM ATP; procedure, shortened: as §1
T2 sequence (whole entry): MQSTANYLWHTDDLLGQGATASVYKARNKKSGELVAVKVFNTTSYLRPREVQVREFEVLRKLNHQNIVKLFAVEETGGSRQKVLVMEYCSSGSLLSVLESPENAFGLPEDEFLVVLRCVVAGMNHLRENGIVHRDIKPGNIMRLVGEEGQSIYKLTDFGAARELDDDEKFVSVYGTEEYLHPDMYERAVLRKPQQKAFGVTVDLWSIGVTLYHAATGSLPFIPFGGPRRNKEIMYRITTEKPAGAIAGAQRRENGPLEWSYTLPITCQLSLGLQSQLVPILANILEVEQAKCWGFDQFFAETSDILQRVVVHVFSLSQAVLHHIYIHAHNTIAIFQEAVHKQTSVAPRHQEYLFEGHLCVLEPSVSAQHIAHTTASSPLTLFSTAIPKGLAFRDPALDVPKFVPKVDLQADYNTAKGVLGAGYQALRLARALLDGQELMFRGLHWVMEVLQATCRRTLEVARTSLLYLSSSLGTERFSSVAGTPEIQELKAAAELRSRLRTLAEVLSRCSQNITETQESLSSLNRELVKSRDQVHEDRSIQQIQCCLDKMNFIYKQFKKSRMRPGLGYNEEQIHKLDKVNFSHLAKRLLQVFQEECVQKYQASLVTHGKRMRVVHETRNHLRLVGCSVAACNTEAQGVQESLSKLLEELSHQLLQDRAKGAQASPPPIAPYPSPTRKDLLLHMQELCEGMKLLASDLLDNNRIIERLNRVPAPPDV

[3] = biological target: Ribosomal protein S6 kinase beta-1 (Homo sapiens) (UniProt P23443); assay: Inhibition of S6K1 assessed as residual activity at 0.1 uM by Cherenkov counting relative to control in presence of 20 uM ATP
Procedure, shortened: (§2)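 Single-concentration screen at 0.1 μM in a 76-kinase panel. ATP for each kinase was set near its Km for ATP. Residual activity is given as a percentage of control assays without compound, mean of n = 3 ± SD.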

[4] = biological target: Tyrosine-protein kinase BTK (Homo sapiens) (UniProt Q06187); assay: Inhibition of BTK assessed as residual activity at 0.1 uM by Cherenkov counting relative to control in presence of 50 uM ATP; procedure, shortened: as §1
[5] = biological target: Mitogen-activated protein kinase 8 (Homo sapiens) (UniProt P45983); assay: Inhibition of JNK1 assessed as residual activity at 0.1 uM by Cherenkov counting relative to control in presence of 20 uM ATP
Procedure, shortened: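 Single-concentration selectivity screen at 0.1 μM against a panel of 76 protein kinases. Each kinase was run at an ATP level approximating its Km for ATP. Output is mean residual activity as % of the control assay without compound, n = 3 ± SD.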

[6] = biological target: Ribosomal protein S6 kinase alpha-3 (Homo sapiens) (UniProt P51812); assay: Inhibition of RSK2 assessed as residual activity at 0.1 uM by Cherenkov counting relative to control in presence of 50 uM ATP; procedure, shortened: as §2
[7] = Selectivity ratio of IC50 for recombinant CK1epsilon to IC50 for GST-fused rat CK1delta
[8] = biological target: Homeodomain-interacting protein kinase 2 (Homo sapiens) (UniProt Q9H2X6); assay: Inhibition of HIPK2 assessed as residual activity at 0.1 uM by Cherenkov counting relative to control in presence of 5 uM ATP; procedure, shortened: as §1
[9] = biological target: Tyrosine-protein kinase CSK (Homo sapiens) (UniProt P41240); assay: Inhibition of CSK assessed as residual activity at 10 uM by Cherenkov counting relative to control in presence of 20 uM ATP
Procedure, shortened: (§3)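 Single-point profiling at 10 µM in a panel of 78 protein kinases. Kinase activity is expressed as a percentage relative to control assays without compound.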

[10] = biological target: 3-phosphoinositide-dependent protein kinase 1 (Homo sapiens) (UniProt O15530); assay: Inhibition of PDK1 assessed as residual activity at 10 uM by Cherenkov counting relative to control in presence of 20 uM ATP
[11] = biological target: Calcium/calmodulin-dependent protein kinase kinase 1 (Homo sapiens) (UniProt Q8N5S9); assay: Inhibition of CAMKKalpha assessed as residual activity at 10 uM by Cherenkov counting relative to control; procedure, shortened: as §3
[12] = biological target: Ribosomal protein S6 kinase beta-1 (Homo sapiens) (UniProt P23443); assay: Inhibition of S6K1 assessed as residual activity at 10 uM by Cherenkov counting relative to control in presence of 20 uM ATP
Procedure, shortened: (§4)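 Single-concentration profiling at 10 μM in a 78-kinase panel. Kinase activity is expressed as a percentage of control assays run without compound.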

[13] = biological target: Rho-associated protein kinase 2 (Homo sapiens) (UniProt O75116); assay: Inhibition of ROCK2 assessed as residual activity at 10 uM by Cherenkov counting relative to control in presence of 20 uM ATP; procedure, shortened: as §4
[14] = Inhibition of CK2 assessed as residual activity at 10 uM by Cherenkov counting relative to control in presence of 5 uM ATP; procedure, shortened: as §3

Ribosomal protein S6 kinase beta-1 (Homo sapiens), sequence (P23443 whole entry, looked up): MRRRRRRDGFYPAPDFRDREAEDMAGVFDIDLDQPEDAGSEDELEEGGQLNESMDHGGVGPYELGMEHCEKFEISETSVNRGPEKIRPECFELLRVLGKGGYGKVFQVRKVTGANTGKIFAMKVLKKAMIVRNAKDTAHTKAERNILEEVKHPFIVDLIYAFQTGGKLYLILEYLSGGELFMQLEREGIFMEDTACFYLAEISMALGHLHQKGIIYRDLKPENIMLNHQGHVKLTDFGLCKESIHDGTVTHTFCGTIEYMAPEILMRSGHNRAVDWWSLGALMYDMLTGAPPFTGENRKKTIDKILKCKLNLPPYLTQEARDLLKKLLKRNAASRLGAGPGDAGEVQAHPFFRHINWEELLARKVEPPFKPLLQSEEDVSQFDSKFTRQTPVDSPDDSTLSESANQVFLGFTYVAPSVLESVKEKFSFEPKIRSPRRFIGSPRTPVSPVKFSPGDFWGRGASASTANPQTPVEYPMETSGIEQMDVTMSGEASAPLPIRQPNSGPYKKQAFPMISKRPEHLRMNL
Tyrosine-protein kinase BTK (Homo sapiens), sequence (Q06187 whole entry): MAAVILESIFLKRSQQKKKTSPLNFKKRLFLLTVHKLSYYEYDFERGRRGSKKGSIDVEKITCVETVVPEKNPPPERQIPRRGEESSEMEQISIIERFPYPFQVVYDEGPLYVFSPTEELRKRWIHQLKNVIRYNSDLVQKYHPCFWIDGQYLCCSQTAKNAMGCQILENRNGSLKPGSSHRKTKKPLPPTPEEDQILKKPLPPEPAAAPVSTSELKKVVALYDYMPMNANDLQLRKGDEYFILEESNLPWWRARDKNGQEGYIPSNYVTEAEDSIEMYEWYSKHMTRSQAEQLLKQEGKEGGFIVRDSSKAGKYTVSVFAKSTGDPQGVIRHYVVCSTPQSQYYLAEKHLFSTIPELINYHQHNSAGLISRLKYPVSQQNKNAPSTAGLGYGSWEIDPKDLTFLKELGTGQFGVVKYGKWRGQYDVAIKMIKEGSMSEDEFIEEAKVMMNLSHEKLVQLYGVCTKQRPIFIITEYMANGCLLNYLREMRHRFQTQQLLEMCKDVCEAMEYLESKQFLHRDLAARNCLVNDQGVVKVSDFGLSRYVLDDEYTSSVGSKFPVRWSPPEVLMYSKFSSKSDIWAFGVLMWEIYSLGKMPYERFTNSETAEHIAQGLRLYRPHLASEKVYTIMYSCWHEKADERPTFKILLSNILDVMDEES
Tyrosine-protein kinase CSK (Homo sapiens), sequence (P41240 2-450 limits assumed): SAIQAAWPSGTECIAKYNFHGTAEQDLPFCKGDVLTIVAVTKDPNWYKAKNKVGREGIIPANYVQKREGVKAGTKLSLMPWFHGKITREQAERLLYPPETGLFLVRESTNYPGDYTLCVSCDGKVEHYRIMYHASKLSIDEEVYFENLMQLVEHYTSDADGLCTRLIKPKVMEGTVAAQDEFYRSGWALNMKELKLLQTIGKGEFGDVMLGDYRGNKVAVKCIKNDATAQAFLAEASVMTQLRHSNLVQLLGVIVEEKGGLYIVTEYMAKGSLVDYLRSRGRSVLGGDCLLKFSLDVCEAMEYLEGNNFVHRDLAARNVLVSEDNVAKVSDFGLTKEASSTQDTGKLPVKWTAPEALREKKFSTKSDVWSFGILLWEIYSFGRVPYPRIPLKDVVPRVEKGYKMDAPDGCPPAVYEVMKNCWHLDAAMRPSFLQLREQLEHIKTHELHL
Homeodomain-interacting protein kinase 2 (Homo sapiens), sequence (Q9H2X6 whole entry, looked up): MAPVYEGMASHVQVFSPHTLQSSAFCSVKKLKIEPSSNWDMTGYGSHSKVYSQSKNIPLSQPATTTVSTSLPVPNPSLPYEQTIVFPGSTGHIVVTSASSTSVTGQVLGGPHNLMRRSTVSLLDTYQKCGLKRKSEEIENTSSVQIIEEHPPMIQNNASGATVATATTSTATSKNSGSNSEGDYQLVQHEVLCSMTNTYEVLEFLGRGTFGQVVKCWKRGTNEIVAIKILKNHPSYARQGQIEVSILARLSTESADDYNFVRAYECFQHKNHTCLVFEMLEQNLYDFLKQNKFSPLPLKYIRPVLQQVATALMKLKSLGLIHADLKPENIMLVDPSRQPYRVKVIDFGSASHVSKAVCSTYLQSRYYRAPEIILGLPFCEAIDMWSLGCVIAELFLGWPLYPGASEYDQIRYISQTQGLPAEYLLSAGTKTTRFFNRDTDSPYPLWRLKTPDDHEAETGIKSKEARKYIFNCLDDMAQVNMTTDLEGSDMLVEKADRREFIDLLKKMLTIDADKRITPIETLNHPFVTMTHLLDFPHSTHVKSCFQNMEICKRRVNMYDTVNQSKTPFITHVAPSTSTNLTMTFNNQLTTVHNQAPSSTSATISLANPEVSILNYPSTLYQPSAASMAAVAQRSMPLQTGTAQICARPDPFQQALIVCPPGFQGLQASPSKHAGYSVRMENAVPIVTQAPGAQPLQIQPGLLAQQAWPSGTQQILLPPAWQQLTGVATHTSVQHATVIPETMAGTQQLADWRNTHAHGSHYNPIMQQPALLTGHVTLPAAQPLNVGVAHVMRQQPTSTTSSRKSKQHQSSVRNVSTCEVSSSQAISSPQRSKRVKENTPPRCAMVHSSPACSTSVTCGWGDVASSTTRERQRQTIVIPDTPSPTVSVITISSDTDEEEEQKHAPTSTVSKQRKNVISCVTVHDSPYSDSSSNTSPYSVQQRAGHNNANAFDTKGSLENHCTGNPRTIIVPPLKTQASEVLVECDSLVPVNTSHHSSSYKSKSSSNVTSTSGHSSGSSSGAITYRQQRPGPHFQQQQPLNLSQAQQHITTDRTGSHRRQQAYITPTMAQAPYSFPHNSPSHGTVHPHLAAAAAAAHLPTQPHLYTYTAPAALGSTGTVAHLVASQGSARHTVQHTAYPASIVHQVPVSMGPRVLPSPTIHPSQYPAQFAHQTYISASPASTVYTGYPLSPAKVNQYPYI
Calcium/calmodulin-dependent protein kinase kinase 1 (Homo sapiens), sequence (Q8N5S9 whole entry, looked up): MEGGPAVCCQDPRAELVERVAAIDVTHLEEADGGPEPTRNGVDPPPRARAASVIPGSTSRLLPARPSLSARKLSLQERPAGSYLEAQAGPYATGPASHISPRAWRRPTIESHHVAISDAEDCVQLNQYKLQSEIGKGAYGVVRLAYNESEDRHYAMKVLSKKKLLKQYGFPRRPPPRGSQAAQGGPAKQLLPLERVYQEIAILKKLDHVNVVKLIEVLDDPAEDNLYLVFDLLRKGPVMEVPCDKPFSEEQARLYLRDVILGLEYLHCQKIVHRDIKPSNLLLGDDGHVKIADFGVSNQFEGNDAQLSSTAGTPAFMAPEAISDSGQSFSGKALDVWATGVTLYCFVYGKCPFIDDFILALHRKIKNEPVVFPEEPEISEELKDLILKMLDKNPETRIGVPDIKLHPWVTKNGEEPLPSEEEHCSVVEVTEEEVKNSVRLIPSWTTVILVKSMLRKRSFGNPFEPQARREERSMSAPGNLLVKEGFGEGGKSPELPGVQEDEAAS
Rho-associated protein kinase 2 (Homo sapiens), sequence (O75116 whole entry, looked up): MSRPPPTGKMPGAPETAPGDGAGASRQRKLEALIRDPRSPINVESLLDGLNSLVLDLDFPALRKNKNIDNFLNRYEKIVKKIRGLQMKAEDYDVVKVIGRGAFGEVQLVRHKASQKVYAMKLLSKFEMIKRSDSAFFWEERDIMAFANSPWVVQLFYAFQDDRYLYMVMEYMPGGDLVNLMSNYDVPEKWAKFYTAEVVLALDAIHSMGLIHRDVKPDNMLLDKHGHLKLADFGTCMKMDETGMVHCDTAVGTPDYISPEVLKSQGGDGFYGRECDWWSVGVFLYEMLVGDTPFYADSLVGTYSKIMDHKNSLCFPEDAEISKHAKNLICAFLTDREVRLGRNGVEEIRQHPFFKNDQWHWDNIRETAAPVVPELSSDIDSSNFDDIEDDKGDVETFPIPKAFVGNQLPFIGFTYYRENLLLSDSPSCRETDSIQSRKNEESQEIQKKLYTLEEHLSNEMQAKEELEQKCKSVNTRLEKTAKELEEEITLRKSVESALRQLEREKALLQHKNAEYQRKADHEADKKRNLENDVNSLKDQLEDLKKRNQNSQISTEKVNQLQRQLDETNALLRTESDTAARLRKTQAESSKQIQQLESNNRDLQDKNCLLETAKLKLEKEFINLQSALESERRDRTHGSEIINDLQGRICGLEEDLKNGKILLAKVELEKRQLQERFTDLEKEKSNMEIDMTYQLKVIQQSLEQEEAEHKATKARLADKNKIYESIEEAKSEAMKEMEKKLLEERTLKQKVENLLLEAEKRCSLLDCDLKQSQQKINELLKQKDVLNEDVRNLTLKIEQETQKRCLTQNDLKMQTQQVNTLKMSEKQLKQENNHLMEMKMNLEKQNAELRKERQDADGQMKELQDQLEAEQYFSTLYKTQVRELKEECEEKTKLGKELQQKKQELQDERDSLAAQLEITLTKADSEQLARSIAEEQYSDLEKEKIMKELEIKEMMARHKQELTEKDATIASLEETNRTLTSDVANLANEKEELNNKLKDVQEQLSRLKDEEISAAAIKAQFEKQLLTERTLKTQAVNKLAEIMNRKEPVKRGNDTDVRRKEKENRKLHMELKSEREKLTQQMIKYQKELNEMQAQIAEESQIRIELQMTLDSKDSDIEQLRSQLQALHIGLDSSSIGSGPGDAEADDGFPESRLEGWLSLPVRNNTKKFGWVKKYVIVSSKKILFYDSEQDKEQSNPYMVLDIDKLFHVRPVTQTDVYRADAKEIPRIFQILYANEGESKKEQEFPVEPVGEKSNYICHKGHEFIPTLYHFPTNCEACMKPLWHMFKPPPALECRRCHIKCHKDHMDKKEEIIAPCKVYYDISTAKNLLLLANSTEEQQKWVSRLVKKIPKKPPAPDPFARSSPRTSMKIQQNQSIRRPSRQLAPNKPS

Activity [1] [%]	Activity [2] [%]	Activity [3] [%]	Activity [4] [%]	Activity [5] [%]	Activity [6] [%]	Ratio IC50 [7]	Activity [8] [%]	Activity [9] [%]	Activity [10] [%]	Activity [11] [%]	Activity [12] [%]	Activity [13] [%]	Activity [14] [%]	Compound
87	90	74	105	53	94	41	104	–	–	–	–	–	–	COc1ccc(/C=C/C(=O)Nc2cc(-c3[nH]c([S+](C)[O-])nc3-c3ccc(F)cc3)ccn2)c(OC)c1 (stereo not drawn)
–	–	–	–	–	–	–	–	95	85	103	98	77	95	CC(C)c1noc(-c2ccc(F)cc2)c1-c1ccncc1
–	–	–	–	–	–	–	–	87	82	91	89	76	96	CC(C)c1onc(-c2ccc(F)cc2)c1-c1ccncc1
84	97	67	92	90	86	15	94	–	–	–	–	–	–	COc1ccc(/C=C/C(=O)Nc2cc(-c3[nH]c(SC)nc3-c3ccc(F)cc3)ccn2)c(OC)c1
